Experimental data from ChEMBL document CHEMBL1122609, “N-allyl analogues of phencyclidine: chemical synthesis and pharmacological properties” (J Med Chem, 1984).

Assays:
[1] = Ratio of failed to the tested was reported at dose 19.0 umol/kg (experiment 2); out of 6; type: functional
[2] = test system: Mus musculus; assay: Percent failing the test was reported at dose 13.2 umol/kg (experiment 1); type: functional
[3] = test system: Mus musculus; assay: Lethal dose (LD50) determined by the Litchfield and Wilcoxon method was reported; type: functional
In short: (§1)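 Male HAP ICR Swiss mice, 25-35 g, in groups of six, given ip doses. Deaths counted at 24 h after injection. LD50 estimated by Litchfield–Wilcoxon probit analysis, as for ED50.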

[4] = organism: Mus musculus; assay: Relative potency was determined using mouse platform test of Coughenour et al.; type: functional
In short: (§2)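 Male HAP ICR Swiss mice, 25-30 g, pre-screened for passing. Dosing ip in 0.9% NaCl as a solution or fine suspension, 0.01 mL/g, 4-6 doses, six mice per dose, repeated on 2-4 more days. Platform rotated 180° at 5-120 min. Falling, or failing to climb within 60 s, scored.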

[5] = Ratio of half life (protection) to the control was reported at a concentration 4*10e-6 M; type: ADME
In short: (§3)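 Horse-serum BChE (3 units/mg), Ellman method: 0.025 unit with acetylthiocholine 1.87 × 10^-3 M in 0.1 M phosphate buffer pH 7.4 at 25 °C, absorbance at 412 nm followed over time. Enzyme preincubated 3 min with test compound. DFP 2.5 × 10^-8 M then added. Aliquots assayed for residual activity at various times. Pseudo-first-order constant used to obtain k2 = ln(A0/At)/([I]t).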

[6] = Ratio of half life (protection) to the control was reported at a concentration 4*10e-5 M; type: ADME; in short: as §3
[7] = Ratio of half life (protection) to the control was reported at a concentration 0 M; type: ADME; in short: as §3
[8] = Ratio of failed to the tested was reported at dose 16.0 umol/kg (experiment 1); out of 6; type: functional
[9] = organism: Mus musculus; assay: Effective dose for the degree of motor incoordination in untrained mice; type: functional; in short: as §2
[10] = target: Muscarinic acetylcholine receptor; assay: Dissociation constant towards Muscarinic acetylcholine receptor was determined by using [3H]4NMPB as radioligand; type: protein assay
In short: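 Competition binding with [3H]-4NMPB in the S1 supernatant of mouse-brain homogenate, with and without test compound at various concentrations. Nonspecific binding determined and subtracted. KD calculated from the difference in binding.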

[11] = Ratio of half life (protection) to the control was reported at a concentration 8*10e-6 M; type: ADME; in short: as §3
[12] = organism: Mus musculus; assay: Acute toxicity relative to PCP was reported.; type: organism-based; conditions: in vivo
[13] = test system: Mus musculus; assay: Percent failing the test was reported at dose 9.60 umol/kg (experiment 2); type: functional
[14] = Ratio of half life (protection) to the control was reported at a concentration 4*10e-7 M; type: ADME; in short: as §3
[15] = Ratio of failed to the tested was reported at dose 26.0 umol/kg (experiment 1); out of 6; type: functional
In short: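 Male HAP ICR Swiss mice (20-30 g), six per group, pre-screened on the platform test. An N-allyl analogue in 0.9% NaCl was given ip, and PCP ip followed 5 min later. The platform was rotated 180° within 10 s, and mice were scored over 60 s for falling off or reaching the top. Testing was at 5-120 min post-injection. The read-out was the number failing out of the number tested.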

[16] = Ratio of half life (protection) to the control was reported at a concentration 9*10e-7 M; type: ADME; in short: as §3
[17] = Ratio of failed to the tested was reported at dose 29.0 umol/kg (experiment 2); out of 6; type: functional
[18] = Ratio of failed to the tested was reported at dose 13.2 umol/kg (experiment 1); out of 6; type: functional
In short: (§4)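 Male HAP ICR Swiss mice (20-30 g) pre-screened on the mouse platform test. PCP was given ip in 0.9% NaCl (0.01 mL/g). The platform was rotated 180° within 10 s, and mice were scored over 60 s for falling off, failing to reach the top, or reaching the top. Testing was at 5-120 min post-injection. The read-out was the number failing out of the number tested.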

[19] = Ratio of half life (protection) to the control was reported at a concentration 3*10e-6 M; type: ADME
In short: (§5)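 Horse serum BChE (0.5 unit/mL) was incubated 3 min with the compound, then DFP was added at 2.5 × 10^-8 M, 25 °C. Residual activity was measured in aliquots over time by the Ellman method: acetylthiocholine 1.87 × 10^-3 M, 0.1 M phosphate pH 7.4, absorbance at 412 nm. Inactivation was fitted as pseudo-first-order.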

[20] = Ratio of failed to the tested was reported at dose 9.60 umol/kg (experiment 2); out of 6; type: functional
[21] = Ratio of half life (protection) to the control was reported at a concentration 2*10e-6M; type: ADME; in short: as §5
[22] = organism: Mus musculus; assay: Compound was evaluated for acute toxicity relative to PCP; type: organism-based; conditions: in vivo
[23] = test system: Mus musculus; assay: Percent failing the test was reported at dose 9.60 umol/kg (experiment 1); type: functional
[24] = Ratio of failed to the tested was reported at dose 12.4 umol/kg (experiment 1); out of 12; type: functional
[25] = Ratio of failed to the tested was reported at dose 15.2 umol/kg (experiment 2); out of 12; type: functional
[26] = organism: Mus musculus; assay: Compound was evaluated for acute toxicity relative to compound PCP; type: organism-based; conditions: in vivo
[27] = Ratio of failed to the tested was reported at dose 9.60 umol/kg (experiment 2); out of 24; type: functional; in short: as §4
[28] = test system: Mus musculus; assay: Compound was evaluated for lethal dose (LD50) by the Litchfield and Wilcoxon method; type: functional; in short: as §1

SMILES	Activity [2] [%]	LD50 [3] [µmol/kg]	Relative potency [4]	Ratio [5]	Ratio [7]	ED50 [9] [µmol/kg]	Kd [10] [µM]	Ratio [11]	Acute toxicity [12]	Activity [13] [%]	Ratio [14]	Ratio [18]	also measured
C=CCN(C)C1(c2ccccc2)CCCCC1	100	516	0.41	2.15	1	27.2	15	2.21	0.5	100	–	–	Ratio [1]: 6; Ratio [6]: 7.76; Ratio [8]: 6
C=CCN(CC=C)C1(c2ccccc2)CCCCC1	100	–	0.27	5.89	1	35.6	25	–	–	100	1.18	–	Ratio [15]: 6; Ratio [16]: 2.12; Ratio [17]: 6
CCNC1(c2ccccc2)CCCCC1 [ETICYCLIDINE]	–	–	–	2.6	1	–	–	2.52	–	–	0.95	–	–
C=CCNC1(c2ccccc2)CCCCC1	100	344	0.55	2.61	1	20.4	70	2.35	–	–	–	6	Ratio [19]: 1.71; Ratio [20]: 5; Ratio [21]: 1.22; Acute toxicity [22]: 0.75; Activity [23]: 83%
C=CCN(CC)C1(c2ccccc2)CCCCC1	83	441	0.42	5.11	1	22.6	14	1.71	0.59	83	1.33	–	Ratio [24]: 10; Ratio [25]: 10
c1ccc(C2(N3CCCCC3)CCCCC2)cc1 [PHENCYCLIDINE]	33.3	–	1	4.48	1	9.6	9.1	1.73	–	45.8	1.26	2	Acute toxicity [26]: 1; Ratio [27]: 11; LD50 [28]: 258 µmol/kg
